By IC50 is commonly meant the concentration at which inhibition is half-maximal. As usually defined, the AUC is the area under the concentration-time curve, a measure of exposure.

The source made the active and inactive calls. The calls are words filed in the database; no cut-off is given here.

Experimental findings from ChEMBL document CHEMBL4043080 (J Med Chem, 2017) are described below.

Series [1] deals with G protein-coupled receptor kinase 5 (Bos taurus, UniProt P43249). Briefly: Inhibition of bovine GRK5 after 5 mins after 5 mins in presence of ATP by phosphorimaging assay.
Sequence of G protein-coupled receptor kinase 5 (P43249 whole entry): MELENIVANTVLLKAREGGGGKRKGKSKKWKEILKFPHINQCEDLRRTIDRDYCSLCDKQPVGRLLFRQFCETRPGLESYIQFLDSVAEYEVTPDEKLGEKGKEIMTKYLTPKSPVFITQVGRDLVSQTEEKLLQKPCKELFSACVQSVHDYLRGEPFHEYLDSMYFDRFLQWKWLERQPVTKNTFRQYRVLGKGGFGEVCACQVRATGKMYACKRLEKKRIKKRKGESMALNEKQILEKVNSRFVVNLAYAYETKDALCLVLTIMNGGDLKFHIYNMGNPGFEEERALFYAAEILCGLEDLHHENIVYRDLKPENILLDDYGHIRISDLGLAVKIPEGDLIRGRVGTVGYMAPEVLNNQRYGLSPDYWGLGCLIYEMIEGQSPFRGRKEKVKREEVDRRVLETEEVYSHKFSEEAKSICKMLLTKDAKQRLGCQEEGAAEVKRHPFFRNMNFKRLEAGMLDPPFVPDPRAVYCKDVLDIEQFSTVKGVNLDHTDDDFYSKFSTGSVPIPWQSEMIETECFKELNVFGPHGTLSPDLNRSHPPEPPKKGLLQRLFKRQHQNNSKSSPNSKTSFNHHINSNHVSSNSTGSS
Series [2] is described as follows: Inhibition of mouse PKA using CREBtide as substrate after 30 mins in presence of ATP by ADP-Glo kinase assay. Summed up:
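Mouse PKA catalytic subunit activity by ADP-Glo luminescence per kit protocol; inhibition curves fitted to obtain values.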
A general note: In ADP-Glo the light output rises with the ADP produced.

Series [3] deals with Rhodopsin kinase GRK1 (Bos taurus, UniProt P28327). Briefly: Inhibition of bovine GRK1 (1 to 535 residues) after 5 mins after 5 mins in presence of ATP by phosphorimaging assay.
Sequence of Rhodopsin kinase GRK1 (P28327 whole entry, the tested form may be a part): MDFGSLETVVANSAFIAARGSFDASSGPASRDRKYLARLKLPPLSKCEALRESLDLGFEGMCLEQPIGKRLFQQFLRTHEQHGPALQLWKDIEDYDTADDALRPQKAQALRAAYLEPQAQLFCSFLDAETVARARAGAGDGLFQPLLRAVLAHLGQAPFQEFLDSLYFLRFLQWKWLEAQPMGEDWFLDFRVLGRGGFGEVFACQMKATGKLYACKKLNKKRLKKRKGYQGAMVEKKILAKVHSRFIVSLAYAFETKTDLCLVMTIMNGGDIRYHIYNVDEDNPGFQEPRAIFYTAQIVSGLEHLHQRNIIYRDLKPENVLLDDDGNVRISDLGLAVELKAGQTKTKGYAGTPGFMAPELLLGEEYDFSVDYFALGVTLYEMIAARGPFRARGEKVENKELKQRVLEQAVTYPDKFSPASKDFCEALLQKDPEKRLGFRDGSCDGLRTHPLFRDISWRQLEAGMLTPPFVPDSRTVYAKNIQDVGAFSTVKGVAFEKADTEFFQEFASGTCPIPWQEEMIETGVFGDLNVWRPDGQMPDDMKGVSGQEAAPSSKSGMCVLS
Series [4] can be described thus: Plasma concentration in CD-1 mouse at 10 mg/kg, ip after 4 hrs administered as single dose by LC-MS/MS analysis. Format: ADME, organism-based. Summed up:
(§1)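 Female CD-1 mice given a single ip dose of 10 mg/kg in 15% DMSO/15% PEG-400/70% PBS (v/v); blood sampled at 0.5, 2, 4 and 7 h, centrifuged, plasma frozen at −80 °C; drug quantified by positive-ion MRM LC–MS/MS; parameters by noncompartmental analysis.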

The nature of series [5]: Plasma concentration in CD-1 mouse at 10 mg/kg, ip after 7 hrs administered as single dose by LC-MS/MS analysis. The class given is ADME, organism-based. Summed up: as §1
The target of series [6] is T1, Beta-adrenergic receptor kinase 1 (Mus musculus) (UniProt Q99MK8).
T1 sequence (whole entry): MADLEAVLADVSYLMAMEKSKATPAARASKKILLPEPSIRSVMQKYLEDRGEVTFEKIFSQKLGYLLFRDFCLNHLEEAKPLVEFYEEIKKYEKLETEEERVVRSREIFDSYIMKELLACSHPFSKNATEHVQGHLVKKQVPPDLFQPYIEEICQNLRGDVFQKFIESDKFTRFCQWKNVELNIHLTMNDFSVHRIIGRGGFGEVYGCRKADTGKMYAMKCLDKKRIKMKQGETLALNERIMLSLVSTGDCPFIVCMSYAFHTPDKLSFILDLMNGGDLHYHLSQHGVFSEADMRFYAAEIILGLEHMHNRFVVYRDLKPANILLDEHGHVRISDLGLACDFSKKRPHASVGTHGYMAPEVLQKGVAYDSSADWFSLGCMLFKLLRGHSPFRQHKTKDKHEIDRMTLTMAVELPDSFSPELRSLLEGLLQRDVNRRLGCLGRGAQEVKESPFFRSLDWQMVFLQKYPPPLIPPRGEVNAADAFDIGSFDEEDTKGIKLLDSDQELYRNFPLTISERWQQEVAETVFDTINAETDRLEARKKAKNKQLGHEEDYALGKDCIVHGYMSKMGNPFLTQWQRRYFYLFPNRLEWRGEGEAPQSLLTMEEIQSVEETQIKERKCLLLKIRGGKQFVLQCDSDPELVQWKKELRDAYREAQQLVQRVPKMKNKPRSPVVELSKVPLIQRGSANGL
Briefly: Inhibition of GRK2 in isoproterenol-stimulated C57/BL6 mouse cardiomyocytes assessed as increase in contractility by measuring cell shortening at 0.1 uM pretreated for 10 mins followed by beta-AR agonist isoproterenol addition for 2 mins.

The target in series [7] is T1, Beta-adrenergic receptor kinase 1 (Mus musculus). The settings on record: C57/BL6.
In series [8] the test system is Liver. Description: Half life in CD-1 mouse liver microsomes at 1 uM measured up to 60 mins in presence of NADPH by LC-MS/MS analysis. Format: ADME, microsome. Particulars: 1 h. For orientation: Liver microsomes are vesicles of endoplasmic reticulum, rich in cytochrome P450 enzymes.
The subject of series [9] is Mus musculus. Description: AUC (0 to 7 hrs) in CD-1 mouse at 10 mg/kg, ip administered as single dose by LC-MS/MS analysis. Format: ADME, organism-based. Particulars: in vivo. The arrangement: time < 7 hr, dose 10 mg/kg, route intraperitoneal. Summed up: as §1
The target of series [10] is T1, Beta-adrenergic receptor kinase 1 (Mus musculus). Description: Inhibition of GRK2 in isoproterenol-stimulated C57/BL6 mouse cardiomyocytes assessed as increase in contractility by measuring cell shortening at 1 uM pretreated for 10 mins followed by beta-AR agonist isoproterenol addition for 2 mins.
For series [11] the target is unchanged. Briefly: Inhibition of GRK2 in isoproterenol-stimulated C57/BL6 mouse cardiomyocytes assessed as increase in contractility by measuring cell shortening at 0.5 uM pretreated for 10 mins followed by beta-AR agonist isoproterenol addition for 2 mins.

In the case of `O=C(NCc1ccccc1)c1cc([C@@H]2CCNC[C@H]2COc2ccc3c(c2)OCO3)ccc1F`, the half-maximal inhibitory concentration (IC50) in series [1] is 84.3 µM; in [2], greater than 100 µM; in series [3] it was greater than 100 µM.

Consider `O=C(NCc1cccnc1)c1cc([C@@H]2CCNC[C@H]2COc2ccc3c(c2)OCO3)ccc1F`, for which the results for the IC50 in series [1], in series [2] and in [3] were 76.3 µM, greater than 100 µM and greater than 100 µM, respectively.

For the compound `O=C(NCc1ccn[nH]1)c1cc([C@@H]2CCNC[C@H]2COc2ccc3c(c2)OCO3)ccc1F`, the concentration at 4 h in series [4] stood at 270 nM. The compound also gave a concentration at 7 h in [5] of 43 nM. In addition, the concentration for half-maximal inhibition (IC50) in series [2] is greater than 100 µM. Also, the inhibition entry in series [6] is “Active”. This compound also returned an MEC in [7] of 0.1 µM.

In the case of `COc1cccc(OC)c1CNC(=O)c1cc([C@@H]2CCNC[C@H]2COc2ccc3c(c2)OCO3)ccc1F`, the results for the IC50 in series [1], in [2] and in series [3] were 38.4 µM, greater than 100 µM and 32 µM, respectively. In addition, the t1/2 in [8] came out at 24.9 min.

For the compound `O=C(Cc1cc([C@@H]2CCNC[C@H]2COc2ccc3c(c2)OCO3)ccc1F)NCc1ccccn1`, the IC50 in [1] was greater than 100 µM; in [2], 48.2 µM; in series [3] it was 60 µM.

Compound `Cn1c(CNc2cccc(C(=O)NCc3ccccc3C(F)(F)F)c2)nnc1-c1ccncc1` showed a concentration at 4 h in series [4] of 5 nM. The compound also returned an AUC in series [9] of 1.9 µM·h. Moreover, the half-inhibitory concentration (IC50) was determined as 9.2 µM in [1] and 52.1 µM in series [3]. The same compound showed a concentration at 7 h in series [5] of 6 nM.

Consider `COc1cccc(OC)c1CNC(=O)c1cc(C2NC(=O)NC(C)=C2C(=O)Nc2ccc3[nH]ncc3c2)ccc1F` (centres undefined), for which the IC50 in [1], in series [2] and in series [3] was greater than 100 µM throughout. For the same compound, the t1/2 in series [8] came out at 3.82 min.

For `O=C(NCc1c(F)cccc1F)c1cc([C@@H]2CCNC[C@H]2COc2ccc3c(c2)OCO3)ccc1F`, the IC50 in [1] is 37.2 µM; in series [2], greater than 100 µM; in series [3], greater than 100 µM.

Take `O=C(NCCc1ccncc1)c1cc([C@@H]2CCNC[C@H]2COc2ccc3c(c2)OCO3)ccc1F`: the IC50 in series [1], in series [2] and in series [3] was greater than 100 µM throughout.

On to `COc1ccccc1CNC(=O)Cc1cc([C@@H]2CCNC[C@H]2COc2ccc3c(c2)OCO3)ccc1F`, for which the IC50 in series [1] is greater than 100 µM; in series [2] it was 25.8 µM; in series [3] it was greater than 100 µM.

In the case of `Cn1ccc(CNC(=O)c2cc([C@@H]3CCNC[C@H]3COc3ccc4c(c3)OCO4)ccc2F)n1`, the IC50 in [1], in series [2] and in series [3] was greater than 100 µM in each case.

`Cc1cc(CNC(=O)c2cc([C@@H]3CCNC[C@H]3COc3ccc4c(c3)OCO4)ccc2F)n[nH]1`: the IC50 was 4 µM in [1], greater than 100 µM in series [2] and 86.5 µM in series [3]. In addition, the t1/2 in [8] is reported as 10.3 min.

Turning to `O=C(NCCc1cc[nH]n1)c1cc([C@@H]2CCNC[C@H]2COc2ccc3c(c2)OCO3)ccc1F`, the IC50 in series [1], in [2] and in series [3] was greater than 100 µM in each case.

Regarding `CCCn1c(CNc2cccc(C(=O)NCc3c(F)cccc3F)c2)nnc1-c1ccncn1`, the IC50 in [1] was found to be 2.2 µM; in series [3], 9.1 µM.

For `Fc1ccc([C@@H]2CCNC[C@H]2COc2ccc3c(c2)OCO3)cc1` [PAROXETINE], the IC50 in series [1], in series [2] and in [3] was greater than 100 µM each time. The t1/2 in series [8] is reported as 24.3 min.

For `O=C(NCCc1c[nH]cn1)c1cc([C@@H]2CCNC[C@H]2COc2ccc3c(c2)OCO3)ccc1F`, the IC50 in series [1], in series [2] and in [3] was greater than 100 µM in each case.

Turning to `O=C(NCc1ccccn1)c1cc([C@@H]2CCNC[C@H]2COc2ccc3c(c2)OCO3)ccc1F`, the figures for the IC50 in [1], in series [2] and in series [3] were 17.1 µM, greater than 100 µM and greater than 100 µM, respectively. For the same compound, the inhibition result in [10] and in [11] was “inactive” in each case. In series [8], the t1/2 turned out to be 3.15 min.

As to `CNC(=O)c1cc([C@@H]2CCNC[C@H]2COc2ccc3c(c2)OCO3)ccc1F`, the IC50 in series [1], in series [2] and in series [3] was greater than 100 µM each time.

Consider `Cc1cccc(C)c1CNC(=O)c1cc([C@@H]2CCNC[C@H]2COc2ccc3c(c2)OCO3)ccc1F`, for which the results for the IC50 in series [1], in series [2] and in series [3] were 42.3 µM, greater than 100 µM and 24.5 µM, respectively. In addition, in series [8], the t1/2 is 45.9 min.

Regarding `O=C(NCc1ccncc1)c1cc([C@@H]2CCNC[C@H]2COc2ccc3c(c2)OCO3)ccc1F`, the IC50 in series [1], in [2] and in series [3] was greater than 100 µM throughout.

As to `O=C(NCc1ncc[nH]1)c1cc([C@@H]2CCNC[C@H]2COc2ccc3c(c2)OCO3)ccc1F`, the concentration for half-maximal inhibition (IC50) in series [1] was 14.8 µM; in [2], greater than 100 µM; in [3], greater than 100 µM.

Consider `O=C(NCc1ccccc1C(F)(F)F)c1cc([C@@H]2CCNC[C@H]2COc2ccc3c(c2)OCO3)ccc1F`, for which the IC50 is 75.7 µM in [1], greater than 100 µM in series [2] and greater than 100 µM in series [3].

`O=C(Cc1cc([C@@H]2CCNC[C@H]2COc2ccc3c(c2)OCO3)ccc1F)NCCc1ccccn1`: the IC50 in series [1], in series [2] and in [3] was greater than 100 µM throughout.

With `CC1=C(C(=O)Nc2ccc3[nH]ncc3c2)C(c2ccc(F)cc2)NC(=O)N1` (centres undefined) [GSK-180736A], in series [10], the inhibition entry was “Active”. Besides, the t1/2 in [8] came out at 20.6 min. The IC50 in series [3] is greater than 100 µM.

On to `O=C(Cc1cc([C@@H]2CCNC[C@H]2COc2ccc3c(c2)OCO3)ccc1F)NCCc1cn[nH]c1`, for which the IC50 in series [1], in [2] and in series [3] was greater than 100 µM throughout.

For the compound `O=C(NCCc1ccccn1)c1cc([C@@H]2CCNC[C@H]2COc2ccc3c(c2)OCO3)ccc1F`, the IC50 in series [1], in [2] and in series [3] was greater than 100 µM in each case.

Turning to `O=C(NCCc1cn[nH]c1)c1cc([C@@H]2CCNC[C@H]2COc2ccc3c(c2)OCO3)ccc1F`, the IC50 in [1], in series [2] and in series [3] was greater than 100 µM throughout.

In the case of `COc1ccccc1CNC(=O)c1cc([C@@H]2CCNC[C@H]2COc2ccc3c(c2)OCO3)ccc1F`, the half-maximal inhibitory concentration (IC50) in series [1], in series [2] and in series [3] was greater than 100 µM each time.

On to `O=C(NCCc1ccccc1)c1cc([C@@H]2CCNC[C@H]2COc2ccc3c(c2)OCO3)ccc1F`, for which the IC50 in series [1], in [2] and in series [3] was greater than 100 µM in each case.

Take `O=C(NCCc1c(F)cccc1F)c1cc([C@@H]2CCNC[C@H]2COc2ccc3c(c2)OCO3)ccc1F`: the figures for the IC50 in [1], in [2] and in series [3] were 10.2 µM, greater than 100 µM and greater than 100 µM, respectively.

For the compound `Cn1nccc1CNC(=O)c1cc([C@@H]2CCNC[C@H]2COc2ccc3c(c2)OCO3)ccc1F`, the IC50 in series [1], in [2] and in series [3] was greater than 100 µM each time.

Regarding `O=C(NCc1cn[nH]c1)c1cc([C@@H]2CCNC[C@H]2COc2ccc3c(c2)OCO3)ccc1F`, the IC50 in [1], in [2] and in series [3] was greater than 100 µM throughout.

For the compound `O=C(NCCc1cccnc1)c1cc([C@@H]2CCNC[C@H]2COc2ccc3c(c2)OCO3)ccc1F`, the IC50 in series [1], in series [2] and in series [3] was greater than 100 µM in each case.

As to `O=C(NCc1c(Cl)cccc1Cl)c1cc([C@@H]2CCNC[C@H]2COc2ccc3c(c2)OCO3)ccc1F`, the IC50 in series [1] is 33.2 µM; in series [2], greater than 100 µM; in [3] it was 25.8 µM. The t1/2 in [8] is reported as 36.4 min.
